# Data as given in ChEMBL document CHEMBL4177701, “A novel series of enoyl reductase inhibitors targeting the ESKAPE pathogens, Staphylococcus aureus and Acinetobacter baumannii” (Bioorg Med Chem, 2018).
# Calls of active or inactive are those of the source. The rule behind the calls is not given here.
# Key:
# [1] = Solubility of the compound; type: physicochemical
# [2] = system: HepG2; experiment: Cytotoxicity against human HepG2 cells assessed as reduction in cell viability after 24 hrs in presence of 0.5% FBS by MTT assay; type: cell-based; details: HepG2, 24 h
# How it was run: (§1)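 HepG2 cells in EMEM with either 10% FBS or 0.5% FBS plus 10% Cell-Ess serum replacement. Seeded at 25,000 cells/well and incubated overnight at 37 °C, 5% CO2. Treated 24 h at 100–3 μg/mL, with matched DMSO controls. MTT added for 2 h, formazan extracted in DMSO, absorbance read at 570 nm. Run in duplicate; IC50 taken from the viability plot against the DMSO control.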
# [3] = system: Acinetobacter baumannii ATCC 19606 = CIP 70.34 = JCM 6841; experiment: Binding affinity to Acinetobacter baumannii 2208 ATCC 19606 FabI by SPR assay
# [4] = target: T1, Enoyl-[acyl-carrier-protein] reductase [NADPH] FabI (Staphylococcus aureus) (UniProt Q6GI75); experiment: Binding affinity to Staphylococcus aureus subsp. aureus Rosenbach ATCC 43300 FabI by SPR assay
# T1 sequence (whole entry): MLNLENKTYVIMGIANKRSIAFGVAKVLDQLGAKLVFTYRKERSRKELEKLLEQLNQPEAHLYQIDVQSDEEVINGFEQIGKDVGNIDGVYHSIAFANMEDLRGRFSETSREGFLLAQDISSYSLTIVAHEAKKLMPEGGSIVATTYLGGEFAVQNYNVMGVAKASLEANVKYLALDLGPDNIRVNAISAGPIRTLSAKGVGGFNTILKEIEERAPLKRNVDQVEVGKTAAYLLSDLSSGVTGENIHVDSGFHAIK
# [5] = system: Staphylococcus aureus; experiment: Antibacterial activity against Staphylococcus aureus Newman by microbroth dilution method; type: functional
# How it was run: (§2)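 Microbroth dilution MIC; each value is the mean of at least two runs, within two-fold experimental uncertainty.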
# [6] = system: Staphylococcus aureus; experiment: Antibacterial activity against Staphylococcus aureus RN4220 over-expressing FabI by microbroth dilution method; type: functional
# How it was run: (§3)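 Broth microdilution MIC; reported value is mean of at least two runs, within two-fold experimental uncertainty.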
# [7] = system: Escherichia coli; experiment: Antibacterial activity against Escherichia coli BW25113 mutant by microbroth dilution method; type: functional; how it was run: as §3
# [8] = system: Staphylococcus aureus; experiment: Selectivity ratio of MIC for Staphylococcus aureus RN4220 over-expressing FabI to MIC for Staphylococcus aureus RN4220; type: functional
# [9] = system: Acinetobacter baumannii; experiment: Synergistic antibacterial activity against Acinetobacter baumannii 2208 ATCC 19606 assessed as fractional inhibitory concentration in presence of colistin by checkerboard method; type: functional, ATCC 19606 = CIP 70.34 = JCM 6841 2208
# [10] = system: Acinetobacter baumannii; experiment: Synergistic antibacterial activity against MDR Acinetobacter baumannii ATCC BAA-1605 assessed as fold reduction in colistin MIC by checkerboard method; type: functional
# [11] = system: Acinetobacter baumannii; experiment: Synergistic antibacterial activity against MDR Acinetobacter baumannii ATCC BAA-1605 in presence of colistin by checkerboard method; type: functional
# How it was run: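 Checkerboard broth dilution in tryptic soy broth. Colistin 4 to 0.03 μg/mL against analog 100 to 0.19 μg/mL, crossed. Clear wells scored. ΣFIC = C/MIC(compound) + C/MIC(partner); <0.5 synergy, 0.5–2 indifference, >2 antagonism.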
# [12] = system: HepG2; experiment: Cytotoxicity against human HepG2 cells assessed as reduction in cell viability after 24 hrs in presence of 10% FBS by MTT assay; type: cell-based; details: HepG2, 24 h; how it was run: as §1
# [13] = Inhibition of Acinetobacter baumannii 2208 ATCC 19606 FabI using crotonyl-CoA as substrate in presence of NADPH/NADH after 10 mins by fluorescence assay; design: species or system Acinetobacter baumannii ATCC 19606 = CIP 70.34 = JCM 6841
# How it was run: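 AbFabI, 200 nM, in 50 mM MES/100 mM NaCl with 200 μM NADH, 0.1 mg/mL BSA and 0.01% triton. Reaction started with 300 μM crotonyl-CoA. NADH fluorescence read at 340/460 nm. Compounds tested at 0.4 nM–200 μM. Initial 10-min slopes were compared with a DMSO no-compound control. At least two independent experiments, each in duplicate; two-fold uncertainty.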
# [14] = system: Acinetobacter baumannii; experiment: Synergistic antibacterial activity against Acinetobacter baumannii 2208 ATCC 19606 in presence of colistin by checkerboard method; type: functional; details: ATCC 19606 = CIP 70.34 = JCM 6841 2208
# [15] = system: Acinetobacter baumannii; experiment: Antibacterial activity against Acinetobacter baumannii 2208 ATCC 19606 by microbroth dilution method; type: functional; details: ATCC 19606 = CIP 70.34 = JCM 6841 2208; how it was run: as §2
# [16] = system: Acinetobacter baumannii; experiment: Synergistic antibacterial activity against Acinetobacter baumannii 2208 ATCC 19606 assessed as colistin MIC by checkerboard method; type: functional; details: ATCC 19606 = CIP 70.34 = JCM 6841 2208
# [17] = Competitive inhibition of Acinetobacter baumannii 2208 ATCC 19606 FabI using crotonyl-CoA as substrate in presence of NADPH/NADH after 10 mins by fluorescence assay; design: species or system Acinetobacter baumannii ATCC 19606 = CIP 70.34 = JCM 6841
# [18] = system: Acinetobacter baumannii; experiment: Synergistic antibacterial activity against MDR Acinetobacter baumannii ATCC BAA-1605 assessed as colistin MIC by checkerboard method; type: functional
# [19] = target: T2, Enoyl-[acyl-carrier-protein] reductase [NADPH] FabI (Staphylococcus aureus, UniProt Q6GI75); experiment: Competitive inhibition of Staphylococcus aureus subsp. aureus Rosenbach ATCC 43300 FabI using crotonyl-CoA as substrate in presence of NADPH/NADH after 10 mins by fluorescence assay
# T2 sequence (Q6GI75 whole entry): T1 sequence (whole entry)
# [20] = system: Acinetobacter baumannii; experiment: Synergistic antibacterial activity against MDR Acinetobacter baumannii ATCC BAA-1605 assessed as fractional inhibitory concentration in presence of colistin by checkerboard method; type: functional
# [21] = system: Staphylococcus aureus; experiment: Antibacterial activity against methicillin-resistant Staphylococcus aureus subsp. aureus Rosenbach ATCC 43300 by microbroth dilution method; type: functional; how it was run: as §3
# [22] = system: Staphylococcus aureus; experiment: Antibacterial activity against Staphylococcus aureus RN4220 by microbroth dilution method; type: functional; how it was run: as §3
# [23] = system: Acinetobacter baumannii; experiment: Synergistic antibacterial activity against Acinetobacter baumannii 2208 ATCC 19606 assessed as fractional inhibitory concentration in presence of polymixin B by checkerboard method; type: functional, ATCC 19606 = CIP 70.34 = JCM 6841 2208
# [24] = system: Acinetobacter baumannii; experiment: Synergistic antibacterial activity against Acinetobacter baumannii 2208 ATCC 19606 assessed as polymixin B MIC by checkerboard method; type: functional; details: ATCC 19606 = CIP 70.34 = JCM 6841 2208
# [25] = system: Acinetobacter baumannii; experiment: Synergistic antibacterial activity against Acinetobacter baumannii 2208 ATCC 19606 in presence of polymixin B by checkerboard method; type: functional; details: ATCC 19606 = CIP 70.34 = JCM 6841 2208
# [26] = system: Escherichia coli; experiment: Antibacterial activity against Escherichia coli BW25113 harboring TolC deletion mutant by microbroth dilution method; type: functional; how it was run: as §3
# [27] = Selectivity index, ratio for IC50 for human HepG2 cells to MIC for Staphylococcus aureus RN4220 over-expressing FabI; type: toxicity
# [28] = Selectivity index, ratio for IC50 for human HepG2 cells to MIC for Staphylococcus aureus RN4220; type: toxicity; details: read-out: Selectivity Index
# [29] = Selectivity index, ratio for IC50 for human HepG2 cells to MIC for methicillin-resistant Staphylococcus aureus subsp. aureus Rosenbach ATCC 43300; type: toxicity
# [30] = target: T2, Enoyl-[acyl-carrier-protein] reductase [NADPH] FabI; experiment: Inhibition of Staphylococcus aureus subsp. aureus Rosenbach ATCC 43300 FabI using crotonyl-CoA as substrate in presence of NADPH/NADH after 10 mins by fluorescence assay
# How it was run: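 SaFabI enzyme, 300 nM, in 50 mM MES/100 mM NaCl with 200 μM NADPH, 0.1 mg/mL BSA, 0.01% triton; started with 400 μM crotonyl-CoA. NADPH fluorescence at 340/460 nm. Compounds 0.4 nM–200 μM. Slopes over first 10 min compared with DMSO control for % inhibition. At least two independent experiments, each in duplicate. Two-fold experimental uncertainty.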
# [31] = Protein binding in human serum; type: ADME, cell-free; details: read-out: PB (converted)
# [32] = Protein binding in mouse serum; type: ADME, cell-free; details: read-out: PB (converted)
# [33] = Protein binding in dog serum; type: ADME, cell-free, Canis lupus familiaris; details: read-out: PB (converted)
# [34] = Protein binding in rat serum; type: ADME, cell-free; details: read-out: PB (converted)
SMILES,IC50 [2] [µg/mL],Activity [3],Activity [4],MIC [5] [µM],MIC [6] [µg/mL],MIC [7] [µg/mL],Selectivity ratio [8],FIC [9],fold change (FC) [10],MIC [11] [µg/mL],IC50 [12] [µg/mL],IC50 [13] [µM],MIC [14] [µg/mL],MIC [15] [µg/mL],MIC [16] [µg/mL],Ki [17] [µM],MIC [18] [µg/mL],Ki [19] [µM],MIC [21] [µg/mL],MIC [22] [µg/mL],further results
O=C(Cc1ccccc1)N1CCC(c2ccccc2)C1 (stereo not given),–,–,–,–,–,–,–,–,–,–,–,–,–,–,–,–,–,–,–,–,solubility [1]: Insoluble
COc1ccccc1C1CCN(C(=O)Cc2ccccc2Cl)C1 (racemic),39,Active,Active,75.8,50,> 200,4,0.19,10,25,75,3.6,12.5,> 200,0.39,1.8,0.39,0.2,–,–,FIC [20]: 0.25
O=C(Cc1c(F)cccc1F)N1CCC(c2ccccc2)C1 (racemic),> 200,Active,Active,166,> 200,> 200,–,0.25,–,–,237,6.9,25,> 200,0.19,3.5,–,0.7,> 200,50,–
O=C(Cc1ccccc1Cl)N1CCC(c2ccccc2)C1 (racemic),55,Active,Active,41.7,–,–,4,0.31,10,25,79,3.1,12.5,> 200,0.39,1.6,0.78,4,–,–,FIC [23]: 0.28; MIC [24]: 3.75 µg/mL; MIC [25]: 50 µg/mL; FIC [20]: 0.25
O=C(Cc1c(F)cccc1Cl)N1CCC(c2ccc3c(c2)OCO3)C1 (racemic),–,Active,Active,69.1,–,> 200,>4,–,–,–,–,> 200,–,> 200,–,> 100,–,0.7,> 200,25,–
O=C(Cc1ccccc1F)N1CCC(c2ccccc2)C1 (racemic),76,Active,Active,176,200,> 200,–,0.25,–,–,160,3.9,25,> 200,0.19,2,–,1.9,100,50,–
O=C(Cc1ccccc1Cl)N1CCC(c2ccc3c(c2)OCO3)C1 (racemic),46,Active,Active,18.2,> 200,–,>4,0.28,10,12.5,64,7.8,6.25,> 200,0.78,3.9,0.78,0.9,25,–,MIC [26]: 25 µg/mL; FIC [20]: 0.31
COc1ccccc1C1CCN(C(=O)Cc2c(F)cccc2F)C1 (racemic),65,Active,Active,151,–,> 200,–,0.38,–,–,279,3,50,> 200,0.19,1.5,–,2.1,> 200,–,–
COc1ccccc1C1CCN(C(=O)/C=C/c2ccc(NC(C)=O)nc2)C1 (racemic),138,Active,Active,34.2,–,–,4,–,10,12.5,219,0.42,25,> 200,0.39,0.2,0.78,1.3,–,–,Selectivity ratio [27]: 4.4; FIC [23]: 0.37; Selectivity ratio [28]: > 10; MIC [24]: 15 µg/mL; MIC [26]: 0.75 µg/mL; MIC [25]: 50 µg/mL; Selectivity ratio [29]: 8.8; FIC [20]: 0.31
CC(=O)Nc1ccc(CC(=O)N2CCC(c3ccccc3)C2)cc1 (racemic),–,Active,Active,–,> 200,–,–,–,–,–,–,> 100,–,> 200,–,> 50,–,> 37.1,> 200,–,MIC [26]: > 200 µg/mL; IC50 [30]: > 100 µM
O=C(Cc1ccccc1Cl)N1CCC(c2ccccn2)C1 (racemic),–,Active,Active,166,200,> 200,–,0.5,10,–,–,30.7,50,> 200,0.39,15.4,–,6.8,200,100,–
O=C(Cc1cccc(F)c1F)N1CCC(c2ccccc2)C1 (racemic),68,Active,Active,166,200,> 200,–,0.25,–,–,125,9.3,25,> 200,0.19,4.7,–,2.7,100,50,–
Cc1c(CN(C)C(=O)/C=C/c2cnc3c(c2)CCC(=O)N3)oc2ccccc12 [AFN-1252],–,–,–,–,–,–,–,–,–,–,–,–,–,–,–,–,–,–,–,–,fraction unbound [31]: 0.05; fraction unbound [32]: 0.05; fraction unbound [33]: 0.05; fraction unbound [34]: 0.05
